Source: ChEMBL document CHEMBL2069207, “Polyhydroxylated steroidal glycosides from Paris polyphylla” (J Nat Prod, 2012)
The source made the active and inactive calls. The rule behind the calls is not given here.

Each molecule was assayed on CCRF-CEM (assay: Cytotoxicity against human CCRF-CEM cells by XTT assay).
Format: functional, cell-based
Outline: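 CCRF-CEM human leukemia cells were exposed to 0.001 to 100 μM to build dose–response curves, read by XTT proliferation assay. IC50 was taken from the curves. Only agents giving at least 80% inhibition in a 100 μM screen were taken forward. An equivalent DMSO concentration was the negative control and viability reference, and doxorubicin was the positive control.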
For C[C@H](CC[C@@]1(O)O[C@H]2C[C@H]3[C@@H]4CC=C5C[C@@H](O[C@@H]6O[C@H](CO)[C@@H](O)[C@H](O[C@@H]7O[C@H](CO)[C@@H](O)[C@H](O)[C@H]7O)[C@H]6O[C@@H]6O[C@@H](C)[C@H](O)[C@@H](O)[C@H]6O)CC[C@]5(C)[C@H]4CC[C@]3(C)[C@H]2[C@@H]1C)CO[C@@H]1O[C@H](CO)[C@@H](O)[C@H](O)[C@H]1O, the IC50 was 1770 nM.
C[C@H](CCC1(O)OC2CC3C4CC=C5C[C@@H](O[C@@H]6O[C@H](CO)C(O[C@@H]7O[C@@H](CO)[C@H](O)[C@H]7O)[C@@H](O)[C@H]6O[C@@H]6O[C@@H](C)[C@H](O)[C@@H](O)[C@H]6O)CC[C@]5(C)C4CC[C@]3(C)C2[C@@H]1C)CO[C@@H]1O[C@H](CO)[C@@H](O)[C@H](O)[C@H]1O (some centres not stated) [PARISAPONIN I] was tested, and the IC50 was 1230 nM.
C[C@H](CC[C@@]1(O)O[C@H]2C[C@H]3[C@@H]4CC=C5C[C@@H](O[C@@H]6O[C@H](CO)[C@@H](O[C@@H]7O[C@@H](CO)[C@H](O)[C@H]7O)[C@H](O)[C@H]6O[C@@H]6O[C@@H](C)[C@H](O)[C@@H](O)[C@H]6O)CC[C@]5(C)[C@H]4CC[C@]3(C)[C@@]2(O)[C@@H]1C)CO[C@@H]1O[C@H](CO)[C@@H](O)[C@H](O)[C@H]1O [PARISYUNNANOSIDE A] gave an IC50 of 6680 nM.
CC1=C(CC[C@@H](C)CO[C@@H]2O[C@H](CO)[C@@H](O)[C@H](O)[C@H]2O)O[C@H]2C[C@H]3[C@@H]4CC=C5C[C@@H](O[C@@H]6O[C@H](CO)[C@@H](O[C@@H]7O[C@@H](C)[C@H](O[C@@H]8O[C@@H](C)[C@H](O)[C@@H](O)[C@H]8O)[C@@H](O)[C@H]7O)[C@H](O)[C@H]6O[C@@H]6O[C@@H](C)[C@H](O)[C@@H](O)[C@H]6O)CC[C@]5(C)[C@H]4CC[C@]3(C)[C@@H]12 showed an IC50 of 6520 nM.
Work on C[C@H](CC[C@@]1(O)O[C@H]2C[C@H]3[C@@H]4CC=C5C[C@@H](O[C@@H]6O[C@H](CO)[C@@H](O[C@@H]7O[C@@H](C)[C@H](O[C@@H]8O[C@@H](C)[C@H](O)[C@@H](O)[C@H]8O)[C@@H](O)[C@H]7O)[C@H](O)[C@H]6O[C@@H]6O[C@@H](C)[C@H](O)[C@@H](O)[C@H]6O)CC[C@]5(C)[C@H]4CC[C@]3(C)[C@H]2[C@@H]1C)CO[C@@H]1O[C@H](CO)[C@@H](O)[C@H](O)[C@H]1O [DICHOTOMIN] yielded an IC50 of 590 nM.
With COc1cccc2c1C(=O)c1c(O)c3c(c(O)c1C2=O)C[C@@](O)(C(=O)CO)C[C@@H]3O[C@H]1C[C@H](N)[C@H](O)[C@H](C)O1 [DOXORUBICIN] the IC50 was 2140 nM.

What follows are molecules tested on CCRF-CEM (assay: Cytotoxicity against human CCRF-CEM cells at 100 uM by XTT assay).
Format: functional, cell-based
Outline: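 Human CCRF-CEM leukemia cells; single fixed concentration of 100 μM. Proliferation inhibition was read by XTT assay and expressed as inhibition rate. Viability was referenced to an equivalent DMSO concentration as negative control. Doxorubicin served as positive control.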
With CC(C)(O)CC[C@@H](O)[C@](C)(O)[C@H]1CC[C@@]2(O)C3=CC(=O)[C@@H]4C[C@@H](O)[C@@H](O)C[C@]4(C)[C@H]3CC[C@]12C the Activity was “inactive”.
In the case of CC1=CO[C@@]2(O[C@H]3C[C@H]4[C@@H]5CC=C6C[C@@H](O)C[C@@H](O[C@@H]7O[C@H](CO)[C@@H](O)[C@H](O[C@@H]8OC[C@@H](O)[C@H](O)[C@H]8O)[C@H]7O[C@@H]7O[C@@H](C)[C@H](O)[C@@H](O)[C@H]7O)[C@]6(C)[C@H]5CC[C@]4(C)[C@H]3[C@@H]2CO[C@@H]2O[C@H](CO)[C@H](O)[C@H](O)[C@H]2O)[C@@H](O)[C@H]1O[C@@H]1O[C@H](C)[C@H](O)[C@H](O)[C@H]1O, the Activity is reported as “inactive”.
CC(C)(O)C(O)CC[C@](C)(O)[C@H]1CC[C@@]2(O)C3=CC(=O)[C@@H]4C[C@@H](O)[C@@H](O)C[C@]4(C)[C@H]3CC[C@]12C (some centres not stated) was tested, and the Activity was “inactive”.
C=C1CO[C@@]2(O[C@H]3C[C@H]4[C@@H]5CC=C6C[C@@H](O)C[C@@H](O[C@@H]7O[C@H](CO)[C@@H](O)[C@H](O[C@@H]8OC[C@@H](O)[C@H](O)[C@H]8O)[C@H]7O[C@@H]7O[C@@H](C)[C@H](O)[C@@H](O)[C@H]7O)[C@]6(C)[C@H]5CC[C@]4(C)[C@H]3[C@@H]2CO[C@@H]2O[C@H](CO)[C@H](O)[C@H](O)[C@H]2O)[C@@H](O)[C@H]1O[C@@H]1O[C@H](C)[C@H](O)[C@H](O)[C@H]1O was tested, and the Activity was “inactive”.
C[C@@H]1O[C@@H](O[C@H]2[C@H](O[C@@H]3C[C@H](O)CC4=CC[C@H]5[C@@H]6C[C@@H]7O[C@@]8(OC[C@H](C)[C@H](O[C@@H]9O[C@H](C)[C@H](O)[C@H](O)[C@H]9O)[C@@H]8O)[C@@H](CO)[C@@H]7[C@@]6(C)CC[C@@H]5[C@]43C)O[C@H](CO)[C@@H](O)[C@@H]2O[C@@H]2OC[C@@H](O)[C@H](O)[C@H]2O)[C@H](O)[C@H](O)[C@H]1O was tested, and the Activity was “inactive”.
For CC1=CO[C@@]2(O[C@H]3C[C@H]4[C@@H]5CC=C6C[C@@H](O)C[C@@H](O[C@@H]7O[C@H](CO)[C@@H](O)[C@H](O[C@@H]8OC[C@@H](O)[C@H](O)[C@H]8O)[C@H]7O[C@@H]7O[C@@H](C)[C@H](O)[C@@H](O)[C@H]7O)[C@]6(C)[C@H]5CC[C@]4(C)[C@H]3[C@@H]2CO)[C@@H](O)[C@H]1O[C@@H]1O[C@H](C)[C@H](O)[C@H](O)[C@H]1O, the Activity was “inactive”.
